Laboratory results: paper PMC9826232 (Chemmedchem, 2022)

Columns and labels:
[1] = molecular target: K‐Ras wild type protein (Homo sapiens, UniProt P01116); assay: Nucleotide exchange assay; assay type: biochemical
Outline: (§1)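 SOS1 (final 30.2 nM for G12D, 4.6 nM for wild type) and GTP (1 μM final) follow. Incubated overnight at room temperature, then GDP detection reagent for 1 h. Luminescence read; IC50 from sigmoidal curves.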

[2] = test system: NCI‐H441 (G12 V); assay: CellTiter-Glo cell viability assay, NCI-H441; assay type: cell-based; conditions: Homo sapiens, NCI-H441, 72 h, read-out: Cellular activity IC50, NCI‐H441 (G12 V)
Outline: (§2)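 Cells seeded, then held 24 h at 37 °C/5 % CO2 before test compound in DMSO was added at various concentrations. Plates were incubated a further 72 h at 37 °C, 5 % CO2, humidified. Controls were DMSO vehicle and 10 μM staurosporine. CellTiter-Glo reagent was added at equal volume to the medium, then 2 min shaking and 10 min at room temperature before luminescence (ATP) reading. IC50 from dose-response fit; plates accepted only if Z' ≥0.5, from 16 control values each.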

[3] = test system: H358 (G12 C); assay: CellTiter-Glo cell viability assay, H358; assay type: cell-based; conditions: Homo sapiens, NCI-H358, 72 h, read-out: Cellular activity IC50, H358 (G12 C)
Outline: as §2

[4] = test system: HCT15 (G13D); assay: CellTiter-Glo cell viability assay, HCT15; assay type: cell-based; conditions: Homo sapiens, HCT-15, 72 h, read-out: Cellular activity IC50, HCT15 (G13D)
Outline: as §2

[5] = cited from earlier work
[6] = test system: SNU‐1 (G12D); assay: CellTiter-Glo cell viability assay, SNU-1; assay type: cell-based; conditions: Homo sapiens, SNU1, 72 h, read-out: Cellular activity IC50, SNU‐1 (G12D)
Outline: as §2

[7] = test system: A549 (G12S); assay: CellTiter-Glo cell viability assay, A549; assay type: cell-based; conditions: Homo sapiens, A549, 72 h, read-out: Cellular activity IC50, A549 (G12S)
Outline: as §2

[8] = Control assay for nucleotide exchange assay; conditions: 3 mM compound; percent of control
[9] = molecular target: K‐Ras(G12D) (Homo sapiens, UniProt P01116, G12D); assay: Nucleotide exchange assay; assay type: biochemical
Chain of K‐Ras(G12D) (P01116 1-188 isoform P01116-2 G12D): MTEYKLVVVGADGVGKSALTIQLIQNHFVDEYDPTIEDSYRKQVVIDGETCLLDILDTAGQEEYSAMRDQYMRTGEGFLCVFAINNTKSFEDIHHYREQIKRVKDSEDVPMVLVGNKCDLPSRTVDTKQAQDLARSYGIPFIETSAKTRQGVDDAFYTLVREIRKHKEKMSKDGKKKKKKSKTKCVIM
Outline: as §1

Chain of K‐Ras wild type protein (P01116 1-188 isoform P01116-2): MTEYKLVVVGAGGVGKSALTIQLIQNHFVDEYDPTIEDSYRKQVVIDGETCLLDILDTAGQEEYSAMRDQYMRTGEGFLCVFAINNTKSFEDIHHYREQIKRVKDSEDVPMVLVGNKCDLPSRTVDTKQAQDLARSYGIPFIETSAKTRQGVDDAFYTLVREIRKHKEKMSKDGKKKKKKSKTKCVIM

O=[N+]([O-])c1ccc(NN=C(c2ccc(O)cc2)c2ccc(O)cc2)c([N+](=O)[O-])c1 [7 a, 4,4′‐((2‐(2,4‐Dinitrophenyl)hydrazinylidene)methylene)diphenol]
IC50 [1]: 306 ± 49 µM | IC50 [2]: 22.8 ± 4.2 µM | IC50 [3]: 20.9 ± 0.8 µM | IC50 [4]: 18.9 ± 0.6 µM | tolerability [5]: well tolerated | IC50 [6]: 16.7 ± 1.2 µM | IC50 [7]: 16.1 ± 1.5 µM | WT %CRTL (3 mM) [8]: 26% | IC50 [9]: 236 ± 46 µM
